Laboratory results reported in ChEMBL document CHEMBL4261486, “2-Arylaminobenzothiazole-arylpropenone conjugates as tubulin polymerization inhibitors” (Medchemcomm, 2017).
Activity calls are given as the source filed them. No cut-off for these calls is given here.

Experiments:
Tubulin (Homo sapiens) [1] = target: T1, Tubulin (Homo sapiens) (UniProt P68371+Q9H4B7+P0DPH7+P68366+Q13509+Q71U36+P04350+Q3ZCM7+P07437+P68363+Q9BQE3+Q6PEY2+Q13885+Q9BVA1+Q9BUF5); assay: Inhibition of tubulin polymerization in human HeLa cells assessed as appearance of irregular microtubule at 3 uM after 24 hrs by DAPI staining based confocal microscopic analysis; assay type: cell-based
Summary of the method: (§1)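 HeLa cells on coverslips were exposed to 3 μM for 24 h and fixed in 3.5% formaldehyde in PBS. They were permeabilized with Triton X-100/Tween-20 and blocked in 2% BSA. Primary antitubulin antibody (1:200) was applied for 4 h, then FITC anti-mouse secondary (1:500) for 1 h. Nuclei were counterstained with DAPI and imaged by confocal microscopy at 60×, with a DMSO control.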

HeLa [2] = assay: Upregulation of cyclin-B1 expression in human HeLa cells at 3 uM after 24 hrs by Western blot analysis; assay type: functional, cell-based
Summary of the method: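 HeLa cells were treated with 3 μM for 24 h, with a DMSO vehicle control. Cyclin B1 protein was detected by immunoblot with tubulin as loading control.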

[3] = Inhibition of bovine brain tubulin polymerization pretreated followed by GTP addition measured at 1 min interval for 1 hr by fluorescence reporter based assay; parameters: species or system Bos taurus
Summary of the method: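 Bovine brain tubulin (2 mg/mL) was pre-incubated with compound at 1, 2, 3, 4 and 5 μM. The buffer was PEM (80 mM PIPES, 0.5 mM EGTA, 2 mM MgCl2, pH 6.9) with 10 μM fluorescent reporter and 1 mM GTP at 37 °C. Fluorescence (ex 360 / em 420 nm) was read every min for 1 h. IC50 was derived from these concentrations.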

Tubulin (Homo sapiens) [4] = target: T1, Tubulin (Homo sapiens); assay: Inhibition of tubulin polymerization in human HeLa cells assessed as appearance of rounded microtubule at 3 uM after 24 hrs by DAPI staining based confocal microscopic analysis; assay type: cell-based; summary of the method: as §1
Tubulin (Homo sapiens) [5] = target: T1, Tubulin (Homo sapiens); assay: Inhibition of tubulin polymerization in human HeLa cells assessed as increase of tubulin in soluble fraction at 3 uM after 24 hrs by Western blot analysis; assay type: cell-based
Summary of the method: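 HeLa cells, 1 × 10^5 per well, were treated for 24 h (3 μM for test conjugates). The soluble fraction was extracted with warm PIPES/Triton lysis buffer for 3 min at 30 °C, and the remaining polymerized fraction was taken in Laemmli buffer. Equal volumes were run by SDS-10% PAGE and immunoblotted for α-tubulin (1:2000) with HRP secondary and ECL detection.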

MDA-MB-231 = assay: Antiproliferative activity against human MDA-MB-231 cells after 48 hrs by sulforhodamine B assay; assay type: functional, cell-based; conditions: MDA-MB-231, 48 h
Summary of the method: (§2)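 Cells grown in DMEM with 10% FBS at 37 °C under 5% CO2. Plated cells were allowed 24 h before drug, then exposed continuously for 48 h at 0.01, 0.1, 1, 10 and 100 μM. Monolayers were fixed with cold 10% TCA for 1 h at 4 °C and stained with 0.057% SRB in 1% acetic acid for 30 min. Bound dye was read at 510 nm. IC50 is the 50% growth-inhibitory concentration, using time-zero and control readings.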

A549 = assay: Antiproliferative activity against human A549 cells after 48 hrs by sulforhodamine B assay; assay type: functional, cell-based; conditions: A549, 48 h; summary of the method: as §2
MIA PaCa-2 = assay: Antiproliferative activity against human MIAPaCa2 cells after 48 hrs by sulforhodamine B assay; assay type: functional, cell-based; conditions: MIA PaCa-2, 48 h; summary of the method: as §2
HeLa [6] = assay: Induction of reactive oxygen species generation in human HeLa cells at 1 uM after 24 hrs by carboxy-DCFH-DA staining based fluorescence microscopic analysis; assay type: functional, cell-based
Summary of the method: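 Cells were treated with 1 μM for 24 h, then loaded with carboxy-DCFH-DA (10 μM) for 30 min at room temperature in the dark. They were resuspended in PBS at 5 × 10^4 cells per mL. DCF fluorescence was read by spectrofluorometer (ex 488 / em 525 nm per methods; 485/535 nm per legend), and images were taken by fluorescence microscopy.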

Tubulin (Homo sapiens) [7] = target: T1, Tubulin (Homo sapiens); assay: Inhibition of tubulin polymerization in human HeLa cells assessed as disruption of microtubule organization at 3 uM after 24 hrs by DAPI staining based confocal microscopic analysis; assay type: cell-based; summary of the method: as §1
HeLa [8] = assay: Cell cycle arrest in human HeLa cells assessed as accumulation at G2/M phase at 3 uM after 24 hrs by propidium iodide staining based flow cytometry (reference value: 33.4%); assay type: functional
HeLa [9] = assay: Induction of cyclin-B1 mRNA expression in human HeLa cells by qRT-PCR analysis; assay type: functional, cell-based
HeLa [10] = assay: Antiproliferative activity against human HeLa cells after 48 hrs by sulforhodamine B assay; assay type: functional, cell-based; summary of the method: as §2
HeLa [11] = assay: Induction of mitochondrial membrane potential loss in human HeLa cells at 1 uM after 24 hrs by Rh-123 staining based spectrofluorimetric method relative to control; assay type: functional
Summary of the method: (§3)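 HeLa cells, seeded at 5 × 10^5 cells per mL overnight, were exposed to 1 μM for 24 h. Cells were trypsinized and incubated in PBS with Rhodamine-123 (10 μg/mL) for 30 min at room temperature, then washed. Fluorescence was read on a spectrofluorometer relative to control. Data are mean ± SD of three independent experiments.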

HeLa [12] = assay: Induction of apoptosis in human HeLa cells assessed as appearance of condensed nuclei at 1 uM after 24 hrs by Hoechst […] staining based fluorescence microscopic analysis; assay type: functional, cell-based
Summary of the method: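 HeLa cells, 5 × 10^4 per well, were allowed 24 h to adhere. They were then exposed to 1 μM for 24 h at 37 °C and fixed in 4% paraformaldehyde for 10 min at 4 °C. Staining was with Hoechst […] at 5 μg/mL for 30 min at room temperature. Nuclear morphology was scored by fluorescence microscopy (ex 350, em 460 nm).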

HeLa [13] = assay: Induction of mitochondrial membrane potential loss in human HeLa cells assessed as collapse of the mitochondrial membrane potential at 1 uM after 24 hrs by Rh-123 staining based spectrofluorimetric method relative to control; assay type: functional; summary of the method: as §3

inhibition (Tubulin (Homo sapiens) [1])	IC50 [3]	inhibition (Tubulin (Homo sapiens) [4])	inhibition (Tubulin (Homo sapiens) [5])	IC50 (MDA-MB-231)	IC50 (A549)	IC50 (MIA PaCa-2)	inhibition (Tubulin (Homo sapiens) [7])	IC50 (HeLa [10])	SMILES	Activity (HeLa [2])	Activity (HeLa [6])	Activity (HeLa [8])	Activity (HeLa [9])	Activity (HeLa [11])	Activity (HeLa [12])	Activity (HeLa [13])
Active	2900 nM	Active	Active	2000 nM	1400 nM	2300 nM	Active	600 nM	COc1ccc2nc(-c3ccc(N/C=C\C(=O)c4ccc(OC)c(F)c4)c(C)c3)sc2c1	Active	Active	86.1%	Active	30%	Active	–
Active	2200 nM	Active	Active	1100 nM	900 nM	1300 nM	Active	500 nM	COc1ccc2nc(-c3ccc(N/C=C\C(=O)c4ccc(OC)c(F)c4)cc3)sc2c1	Active	Active	88.7%	Active	–	Active	40%
